Screens: PubChem, several laboratories
GSTO1 inh: GSTO1 inhibition, counter-screen for RBBP9 inhibitors. P78417. recombinant GSTO1, activity-based probe fluorescence polarization. inhibition, % at 5.96 µM. 1.1% of 300,000 active. AID 1974;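 active = inhibition above the campaign mean inhibition plus 3 SD, cut at about 35% in these data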;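 note: 0% = GSTO1-1 with DMSO and 100% = wells lacking GSTO1-1 enzyme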
PP5 primary: inhibitors of human protein phosphatase 5 (PP5). P53041. purified PP5c, OMFP substrate fluorescence. inhibition, % at 6.7 µM. 0.18% of 320,000 active. AID 1987;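 active = inhibition above the campaign's mean inhibition across all tested compounds plus 3 SD, cut at about 9.5% in these data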;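 note: 0% = DMSO only and 100% = 100 µM cantharidin control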
UCH37 DUB inh: inhibitors of human deubiquitinating enzyme UCH37; purified proteasome/UCH37, Ub-AMC cleavage fluorescence; inhibition, % (concentration not given with the values); 0.33% of 330,000 active;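 active = mean inhibition over replicate wells above about 20%, limit read from the data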;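 note: 0% = compound-free wells with enzyme and 100% = wells lacking proteasome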
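Signal – fluorescence, ex 355 nm, em 460 nm · System – Proteasome-bound UCH37 · Input – 0.15 nM proteasome as dispensed · Timing – 30 min preincubation with enzyme, 25 min cleavage at room temperature · Read-out basis – percent inhibition of cleavage signal versus uninhibited and no-proteasome wells · Medium – Tris-HCl pH 7.4 with ATP-MgCl2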
CTSL1 counter: counter-screen for PFM18AAP inhibitors: inhibitors of F. hepatica cathepsin L1; recombinant F. hepatica cathepsin L1, Z-Leu-Arg-MCA fluorescence; inhibition, % at 5.96 µM; 0.49% of 300,000 active;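 active = inhibition above the mean of all tested compounds plus 3 SD, set per screening campaign, cut at about 17% in these data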;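 note: 0% = plate median of test compound wells and 100% = 1 µM Z-Phe-Ala-diazomethylketone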
PAD4 inh: inhibitors of human PAD4. Q9UM07. recombinant PAD4, RCA probe fluorescence polarization. inhibition, % at 6.36 µM. 0.41% of 330,000 active. AID 485272;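 active = percent inhibition above a cutoff equal to the mean of all tested compounds plus 3 SD, cut at about 15% in these data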;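 note: 0% = PAD4 with RCA probe and DMSO and 100% = probe without PAD4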
Apaf1 inhib: human Apaf-1 inhibition | O14727 | reconstituted apoptosome caspase-3 activity, DEVD-Rh110 fluorescence | inhibition, % at 20 µM | 0.71% of 330,000 active | AID 489030; active = inhibition of at least 40% at 20 µM;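 note: plate controls were DMSO wells for no effect and DEVD-CHO caspase inhibitor wells for full effect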
Target sequence (O14727 whole entry, looked up): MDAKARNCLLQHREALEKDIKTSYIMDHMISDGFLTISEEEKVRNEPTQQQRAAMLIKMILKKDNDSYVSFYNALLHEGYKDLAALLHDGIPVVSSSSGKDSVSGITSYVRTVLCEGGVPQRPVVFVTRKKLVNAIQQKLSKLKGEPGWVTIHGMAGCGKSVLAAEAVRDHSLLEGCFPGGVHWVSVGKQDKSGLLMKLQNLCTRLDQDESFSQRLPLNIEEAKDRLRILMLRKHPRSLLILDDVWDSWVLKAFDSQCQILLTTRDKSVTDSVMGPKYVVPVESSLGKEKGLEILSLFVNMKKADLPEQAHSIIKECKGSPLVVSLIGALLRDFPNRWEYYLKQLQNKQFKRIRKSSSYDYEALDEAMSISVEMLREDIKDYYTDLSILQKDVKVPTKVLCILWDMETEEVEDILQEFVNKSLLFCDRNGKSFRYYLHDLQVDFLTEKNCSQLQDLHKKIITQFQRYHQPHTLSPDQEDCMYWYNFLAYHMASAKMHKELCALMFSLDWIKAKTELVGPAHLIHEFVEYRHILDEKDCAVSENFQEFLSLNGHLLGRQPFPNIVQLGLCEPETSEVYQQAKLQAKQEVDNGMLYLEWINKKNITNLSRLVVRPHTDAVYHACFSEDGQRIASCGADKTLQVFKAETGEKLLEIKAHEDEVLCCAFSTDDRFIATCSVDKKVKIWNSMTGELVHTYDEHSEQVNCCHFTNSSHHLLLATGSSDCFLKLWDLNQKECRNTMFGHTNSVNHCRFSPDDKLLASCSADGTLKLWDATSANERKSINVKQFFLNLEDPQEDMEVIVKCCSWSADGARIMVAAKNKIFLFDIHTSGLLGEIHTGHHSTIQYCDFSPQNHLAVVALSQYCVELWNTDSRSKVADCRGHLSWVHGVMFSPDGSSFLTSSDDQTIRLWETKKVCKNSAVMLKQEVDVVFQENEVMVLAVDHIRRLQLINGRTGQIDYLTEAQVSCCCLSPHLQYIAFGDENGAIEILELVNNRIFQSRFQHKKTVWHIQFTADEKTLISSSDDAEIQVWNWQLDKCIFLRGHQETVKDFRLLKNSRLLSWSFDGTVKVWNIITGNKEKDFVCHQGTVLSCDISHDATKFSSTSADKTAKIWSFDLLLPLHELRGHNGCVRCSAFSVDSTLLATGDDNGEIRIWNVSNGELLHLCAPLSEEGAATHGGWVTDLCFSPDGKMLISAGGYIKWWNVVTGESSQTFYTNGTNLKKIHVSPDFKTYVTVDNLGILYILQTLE
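System: reconstituted apoptosome with Apaf-1, cytochrome c, caspase-9, procaspase-3, dATP; Signal: Rh110 fluorescence intensity; Schedule: 30 min compound preincubation, 50 min activation, room temperature; Reagent: cytochrome c trigger plus (Z-DEVD)2-Rh110 caspase-3 substrate.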
UCH37 reconfirm: UCH37 Ub-AMC cleavage inhibition, confirmed | shares compounds with UCH37 DUB inh | Proteasome-bound UCH37, Ub-AMC cleavage fluorescence | inhibition, % at 20 µM | 27% of 480 active | AID 624100;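 active = average inhibition over replicates above about 50%, so the earlier screening hit is confirmed, limit read from the data; inactive = the rest, counted as false positives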;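 note: based on cleavage rate fitted by regression over a 30 min kinetic read; 0% = proteasome plus Ub-AMC and 100% = Ub-AMC without proteasome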
* = called active by the depositor; x = no result given. Only some compounds are listed: those with a hit (about 2% of all), similar ones and a draw of the others.

SMILES	GSTO1 inh	PP5 primary	UCH37 DUB inh	CTSL1 counter	PAD4 inh	Apaf1 inhib	UCH37 reconfirm
N#Cc1cn(-c2ccccc2)nc1C(=O)c1ccccc1	-14	5	37*	-6	-4	11	15
CC(=NNC(=O)c1cccc(NN=C(C)c2cc(O)ccc2O)c1)c1cc(O)ccc1O	x	x	35*	x	x	x	-34
O=C(NN=C/C=C/c1ccccc1[N+](=O)[O-])c1ccncc1	x	x	9	x	x	x	x
COc1cc(OC)c([N+](=O)[O-])cc1C=NNC(=O)c1ccncc1	x	x	44*	x	x	x	15
Cc1ccc(/C=C/c2ccc(N(C)C)cc2)[n+](C)c1	-13	1	27*	2	-4	1	30
Cc1ccc(NC2C(=O)NC(=O)NC2=O)cc1	x	x	80*	x	x	x	-2
OC(c1cc(-c2ccc(C(F)(F)F)cc2)nc(C(F)(F)F)c1)C1CCCCN1 (configuration not stated)	2	1	5	4	-1	27	x
CC(C)Oc1cccc(C(=O)NN=Cc2coc3ccccc3c2=O)c1	x	x	-42	x	x	x	x
Cc1ccc(SCc2c(C(=O)NN=Cc3ccoc3)nnn2-c2nonc2N)cc1	x	x	2	x	x	x	x
CN1CCC/C1=C/C=C1\SC(=S)NC1=O	6	4	35*	10	-5	x	34
COC(=O)C(=NNc1ccccc1C(=O)OC)C(C)=NO	x	x	-26	x	x	x	x
Cc1ccccc1OCC(=O)NCc1ccccc1	-2	1	41*	2	-3	-9	15
Cc1nn(-c2ccccc2)cc1C=NNS(=O)(=O)c1ccccc1	x	x	5	x	x	x	x
C=C(c1ccccc1)c1ccccc1N	3	2	40*	2	-5	-8	-2
COc1ccc(C(=O)NN=Cc2cc3ccccc3[nH]c2=O)cc1	x	x	-76	x	x	x	x
Clc1ccc(Nc2nc(-c3ccncc3)cs2)cc1	8	1	49*	2	-4	-7	27
Cn1c(Cc2nc3ccccc3n2C)nc2ccccc21	2	3	42*	-1	-2	-4	15
C[C@@H]1NC(=O)[C@H](CCC(N)=O)NC(=O)c2cc([N+](=O)[O-])cc(I)c2NCC[C@@H](C(N)=O)NC1=O	6	-1	50*	2	1	-2	-1
NC(=O)CC(NC(=O)Cc1ccc(Cl)cc1)c1ccc(NCCc2ccccc2F)c([N+](=O)[O-])c1 (configuration not stated)	20	-1	48*	2	4	21	2
COc1ccc(C=NNC(=O)CC(=O)NC2CCCCC2)cc1	x	x	1	x	x	x	x
CN1CCN(Cc2c(O)ccc3occ(C(=O)c4ccccc4)c23)CC1	3	-2	4	9	-4	10	x
CCCN1CCC2(CC1)NC(C(=O)O)Cc1c2[nH]c2ccccc12 (configuration not stated)	x	x	1	x	x	5	x
CN(C)C=Nc1cc(=O)[nH]c(=O)n1CC1CC1	x	x	0	x	x	x	x
CCCCCCCCCCCCCCCC[n+]1ccc(C=NO)cc1	x	x	53*	x	x	x	57*
CN1CCC[C@@H]1CCNC(=O)c1cccc2c1C(=O)c1ccc(N3CCCC3)cc1S2(=O)=O	x	x	52*	x	-10	15	13
SMILES	GSTO1 inh	PP5 primary	UCH37 DUB inh	CTSL1 counter	PAD4 inh	Apaf1 inhib	UCH37 reconfirm
Cc1cc(NC(=O)c2cccc(Cl)c2)n[nH]1	-1	-2	35*	-1	-3	-5	11
Cc1cc(C(=O)NN=C2CC(=O)c3ccccc32)c(C)n1-c1ccc(F)cc1	x	x	1	x	x	x	x
COC(=O)CCC(=O)OC1(C)C(=O)C=C2C=C(C3CC3)N(Cc3ccc(OC)cc3)C=C2C1=O (configuration not stated)	21	8	0	-1	2	35	x
Cn1c(=O)c2c(nc(NN=C3CCCc4ccccc43)n2Cc2ccc(F)cc2)n(C)c1=O	x	x	-16	x	x	x	x
O=C(NN=Cc1cc(Br)c(Br)o1)C1COc2ccccc2O1 (configuration not stated)	x	x	4	x	x	x	x
CC(C)c1ccc(NC(=O)C2CC(=O)N=C(N)S2)cc1 (configuration not stated)	3	-1	26*	0	4	-10	55*
CC(NC(=O)COC(=O)c1ccc([N+](=O)[O-])o1)c1ccccc1 (configuration not stated)	x	x	26*	x	-13	9	7
CCOc1ccc(C(=O)NCCC2=CCCCC2)cc1OCC	3	-3	32*	-2	0	4	35
C(C#CCCCCCCCCC[n+]1ccccc1)#CCCCCCCCCC[n+]1ccccc1	5	0	34*	-11	-3	x	69*
O=C(CNc1n[nH]c(=O)[nH]c1=O)NN=C/C=C/c1ccccc1	x	x	5	x	x	x	x
CC1=C(SCc2ccccc2)C(=O)c2ccccc2C1=O	x	x	32*	x	x	x	48
COc1ccc(-n2nc(C(=O)NCC(=O)NCCC3=CCCCC3)c3ccccc3c2=O)cc1OC	8	4	36*	4	-1	8	54*
CCCNC(=O)OC[C@H]1O[C@H](CCON=C[C@@H](OC)[C@H](C)/C=C/CC(=O)OC)C=C[C@@H]1Oc1ccc(OC)cc1	x	x	3	x	x	x	x
NC1=C(Cl)C(=O)c2ccc(S(N)(=O)=O)cc2C1=O	x	x	89*	x	x	x	92*
COc1ccccc1NC(=O)COc1ccccc1C(=O)c1cnn(-c2ccccc2)c1	-2	-1	37*	0	-6	3	-6
CC(=NNC(=O)c1cccc2ccccc12)c1cccs1	x	x	6	x	x	x	x
O=C(O)CC/C(=C\c1ccc(N2CCOCC2)c([N+](=O)[O-])c1)c1nc2ccccc2s1	x	x	26*	x	x	x	20
Cc1c(N=C2C=CC(=O)c3ccccc32)c(=O)n(-c2ccccc2)n1C	x	x	61*	x	x	x	47
Clc1cc2c(cc1C=NNc1nc(N3CCOCC3)nc(N3CCOCC3)n1)OCO2	x	x	-1	x	x	x	x
CC1=C(/C=C/C(C)=N\NC(=O)c2ccncc2)C(C)(C)CCC1	8	2	x	0	-2	10	x
COC(=O)C1SCC2C(=O)N(Cc3ccc(Cl)c(Cl)c3)CC(=O)N21 (configuration not stated)	-2	1	29*	2	-2	-8	21
CC(=NNC(=O)c1ccc(N2CCCC2=O)cc1)c1ccc(O)cc1O	x	x	-32	x	x	x	x
Cn1c(=O)c2ccccc2n(CC(=O)NCCC2=CCCCC2)c1=O	-3	1	32*	5	-1	-6	47
O=c1[nH]c(/C=C\c2ccc(O)cc2)nc(O)c1[N+](=O)[O-]	8	3	18	8	1	-4	x
Cc1[nH]n(-c2ccccc2)c(=O)c1N=Nc1ccc2c(c1)OCCO2	-2	2	5	-1	3	2	x
O=C(NN=Cc1ccc(Oc2ccccc2)cc1)c1csnn1	x	x	4	x	x	x	x
Clc1nc2sccn2c1C=Nn1cnc2ccccc21	x	x	-6	x	x	x	x
